From ChEMBL document CHEMBL1145178, “Exploring the role of different drug transport routes in permeability screening” (J Med Chem, 2005)
Where a SMILES comes first, the peptide text is derived from it.

How the values were obtained:
[1] = Fraction absorbed in human intestine after oral administration compound was measured; type: ADME, tissue-based
[2] = Permeability Coefficient in 2/4/A1 cell model; type: ADME, cell-based, Homo sapiens
[3] = Permeability Coefficient in Caco-2 cell culture model; type: ADME, cell-based; conditions: human
[4] = Permeability Coefficient in hexadecane membranes model; type: ADME, cell membranes; conditions: not told
Outline: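 Hexadecane (5% v/v in hexane) was loaded onto 0.4 µm polycarbonate filters, and the hexane was evaporated for ≥1 h at RT. Drug in HBSS/25 mM HEPES pH 7.4 was placed donor side, with pH 7.4 buffer receiver side, at 37°C and 500 rpm stirring. Receiver sampled over 10–120 min.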

Compound | Fa [1] [%] | Papp [2] [×10⁻⁶ cm/s] | Papp [3] [×10⁻⁶ cm/s] | Papp [4] [×10⁻⁶ cm/s] | Papp (Homo sapiens) [cm/s · 10E6]
C[C@H]1O[C@@H](O[C@H]2[C@@H](O)C[C@H](O[C@H]3[C@@H](O)C[C@H](O[C@H]4CC[C@@]5(C)[C@H](CC[C@@H]6[C@@H]5C[C@@H](O)[C@]5(C)[C@@H](C7=CC(=O)OC7)CC[C@]65O)C4)O[C@@H]3C)O[C@@H]2C)C[C@H](O)[C@@H]1O [DIGOXIN] | 81 | 6.7 | 1.3 | 0.12 | 
CN/C(=N/CCSCc1nc[nH]c1C)NC#N [CIMETIDINE] | 80 | 39 | 0.67 | 0.085 | 
CN(C)C(=N)N=C(N)N [METFORMIN] |  | 20 | 0.66 | 0.51 | 
CC(C)[C@H](N)C(=O)OCCOCn1cnc2c(=O)[nH]c(N)nc21 [VALACYCLOVIR] | 36 | 35 | 2.3 | 0.39 | 
O=C1c2c(O)ccc(O)c2C(=O)c2c(NCCNCCO)ccc(NCCNCCO)c21 [MITOXANTRONE] |  | 7.3 | 2.3 | 0.74 | 
CCN1CCCC1CNC(=O)c1cc(S(N)(=O)=O)ccc1OC (configuration not stated) [SULPIRIDE] | 30 | 11 |  |  | 
O=C(O)P(=O)(O)O [FOSCARNET] | 17 | 9.5 | 0.043 | 0.36 | 
COCCc1ccc(OCC(O)CNC(C)C)cc1 (configuration not stated) [METOPROLOL] |  | 190 |  | 8.6 | 
CN(CC(=O)O)C(=O)CN [GLYCYLSARCOSINE] (HELM PEPTIDE1{G.[Sar]}$$$$V2.0) | 100 | 11 | 0.5 | 0.25 | 
O=c1[nH]cnc2c1ncn2[C@H]1CC[C@@H](CO)O1 [DIDANOSINE] | 42 | 14 | 0.25 | 0.099 | 
CN(Cc1cnc2nc(N)nc(N)c2n1)c1ccc(C(=O)NC(CCC(=O)O)C(=O)O)cc1 (single isomer, unassigned) [METHOTREXATE] | 59 | 5.2 | 0.03 | 0.02 | 
OC[C@@H](O)[C@@H](O)[C@H](O)[C@H](O)CO [MANNITOL] |  | 11 |  | 0.17 | 
OC[C@H]1O[C@@H](O[C@@H]2[C@@H](CO)O[C@](O)(CO)[C@H]2O)[C@H](O)[C@@H](O)[C@H]1O [LACTULOSE] | 1 | 8.9 |  | 0.081 | 
CC(C)NCC(O)COc1cccc2[nH]ccc12 (configuration not stated) [PINDOLOL] |  | 67 |  | 0.73 | 
Cc1cc(=O)n(-c2ccccc2)n1C [ANTIPYRINE] |  | 250 |  | 11 | 
Nc1nc2c(ncn2COCCO)c(=O)[nH]1 [ACYCLOVIR] | 19 | 8.2 | 0.38 |  | 0.034
Nc1nc(=O)c2ncn([C@@H]3C[C@H](CO)[C@H]3CO)c2[nH]1 [LOBUCAVIR] | 50 | 14 | 0.88 | 0.057 | 
CC(C)NCC(O)COc1cccc2ccccc12 (configuration not stated) [PROPRANOLOL] | 100 | 240 | 204 | 58 | 
CC(C)(C)NCC(O)c1cc(O)cc(O)c1 (configuration not stated) [TERBUTALINE] | 73 | 41 | 0.23 | 0.96 | 
O=P(O)(O)C(Cl)(Cl)P(=O)(O)O [CLODRONIC ACID] | 3 | 4.5 | 0.059 | 12 | 
O=C(O)c1cc(/N=N/c2ccc(S(=O)(=O)Nc3ccccn3)cc2)ccc1O [SULFASALAZINE] | 12 | 9.6 |  |  | 0.028
Nc1nc(O)c2ncn(COC(CO)CO)c2n1 [GANCICLOVIR] | 5 |  |  |  | 
OC[C@H]1O[C@H](OC[C@H]2O[C@H](O[C@]3(CO)O[C@H](CO)[C@@H](O)[C@@H]3O)[C@H](O)[C@@H](O)[C@@H]2O)[C@H](O)[C@@H](O)[C@H]1O [RAFFINOSE] | 0 | 5.9 |  | 0.051 | 
CN1CC(=O)NC1=N [CREATININE] | 70 | 21 | 1.2 | 0.12 | 
Cc1ccccc1N1C(=O)c2cc(S(N)(=O)=O)c(Cl)cc2NC1C (configuration not stated) [METOLAZONE] | 64 | 14 | 4.3 | 1.1 | 
C=CCc1ccccc1OCC(O)CNC(C)C (configuration not stated) [ALPRENOLOL] |  | 290 |  | 160 | 
O=C(O)c1cc(/N=N/c2ccc(O)c(C(=O)O)c2)ccc1O [OLSALAZINE] | 3 | 4.5 | 0.05 | 12 | 
CC(C)(C)NCC(O)COc1cccc2c1C[C@H](O)[C@H](O)C2 (some centres not stated) [NADOLOL] | 30 | 14 | 0.28 | 0.032 | 
